The text below walks through data of ChEMBL document CHEMBL1122854, “Novel bis[1,6-dihydro-6,6-dimethyl-1,3,5-triazine-2,4-diamines] as antitrypanosomal agents” (1985).

Holding throughout (type): functional
Holding throughout (conditions): route subcutaneous

Experiment [1] relates to Trypanosoma brucei rhodesiense. Description: Antitrypanosomal activity was evaluated against Trypanosoma rhodesiense infections in mice, at dose 26 mg/kg, administered subcutaneously;Toxic. The method in brief:
(§1)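 IUR/HA Swiss mice (six weeks old, 30-32 g) infected i.p. with Wellcome CT strain T. rhodesiense. A single subcutaneous dose in peanut oil was given about 2 h after inoculation, with five mice per dose level. Positive control was stilbamidine or 2-hydroxystilbamidine isethionate at 40 mg/kg. Deaths before day 4 were scored toxic, and 30-day survivors cured.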

The subject of experiment [2] is Trypanosoma brucei rhodesiense. Description: Antitrypanosomal activity against Trypanosoma rhodesiense infections in mice, 424 mg/kg administered subcutaneously. The essentials: as §1
Experiment [3] deals with Trypanosoma brucei rhodesiense. The experiment can be described thus: Antitrypanosomal activity was evaluated against Trypanosoma rhodesiense infections in mice, at dose 106 mg/kg, administered subcutaneously. The method in brief: as §1
Experiment [4] deals with Trypanosoma brucei rhodesiense. Description: Anti-trypanosomal activity against Trypanosoma rhodesiense infections in mice, 26 mg/kg administered subcutaneously. The essentials:
(§2)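 Six-week-old IUR/HA Swiss mice (30-32 g), 5 per dose, infected ip with 0.5 mL of a 1:50 000 dilution of heparinized heart blood from donor mice infected 3 days before (Wellcome CT strain). Single sc dose in peanut oil about 2 h post-inoculation. Deaths before day 4 counted toxic. ΔMST versus untreated controls; survivors at 30 days counted cured.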

Experiment [5] deals with Trypanosoma brucei rhodesiense. The experiment can be described thus: Antitrypanosomal activity against Trypanosoma rhodesiense infections in mice, 3.3 mg/kg administered subcutaneously. The essentials: as §2
The subject of experiment [6] is Trypanosoma brucei rhodesiense. Description: Antitrypanosomal activity against Trypanosoma rhodesiense infections in mice, 6.6 mg/kg administered subcutaneously. The method in brief: as §2
For experiment [7], the system named is Trypanosoma brucei rhodesiense. The experiment can be described thus: Antitrypanosomal activity was evaluated against Trypanosoma rhodesiense infections in mice, at dose 1.6 mg/kg, administered subcutaneously. The method in brief:
as §2

In experiment [8] the test system is Trypanosoma brucei rhodesiense. The experiment can be described thus: Antitrypanosomal activity against Trypanosoma rhodesiense infections in mice, 106 mg/kg administered subcutaneously. The method in brief:
as §2

Experiment [9] concerns Trypanosoma brucei rhodesiense. Description: Antitrypanosomal activity was evaluated against Trypanosoma rhodesiense infections in mice, at dose 424 mg/kg, administered subcutaneously. The essentials:
as §2

The test system of experiment [10] is Mus musculus. Description: Antitrypanosomal activity was evaluated against Trypanosoma rhodesiense infections in mice, at dose 212 mg/kg, administered subcutaneously;Toxic. The essentials:
as §1

Experiment [11] has as its system Trypanosoma brucei rhodesiense. Description: Antitrypanosomal activity was evaluated against Trypanosoma rhodesiense infections in mice, at dose 212 mg/kg, administered subcutaneously. The method in brief:
as §2

Experiment [12] deals with Trypanosoma brucei rhodesiense. Description: Antitrypanosomal activity was evaluated against Trypanosoma rhodesiense infections in mice, at dose 53 mg/kg, administered subcutaneously. The essentials: as §2
Experiment [13] has as its system Trypanosoma brucei rhodesiense. Description: Antitrypanosomal activity was evaluated against Trypanosoma rhodesiense infections in mice, at dose 424 mg/kg, administered subcutaneously;Toxic. The method in brief: as §1
The subject of experiment [14] is Trypanosoma brucei rhodesiense. The experiment can be described thus: Antitrypanosomal activity was evaluated against Trypanosoma rhodesiense infections in mice, at dose 106 mg/kg, administered subcutaneously;Toxic. The method in brief: as §1
The subject of experiment [15] is Trypanosoma brucei rhodesiense. Description: Antitrypanosomal activity was evaluated against Trypanosoma rhodesiense infections in mice, at dose 26 mg/kg, administered subcutaneously. The essentials: as §1
For experiment [16], the system named is Mus musculus. The experiment can be described thus: Antitrypanosomal activity was evaluated against Trypanosoma rhodesiense infections in mice, at dose 13 mg/kg, administered subcutaneously. The essentials:
as §1

Experiment [17] has as its system Mus musculus. The experiment can be described thus: Antitrypanosomal activity was evaluated against Trypanosoma rhodesiense infections in mice, at dose 13 mg/kg, administered subcutaneously;Cures. The essentials: as §1
The subject of experiment [18] is Mus musculus. Description: Antitrypanosomal activity was evaluated against Trypanosoma rhodesiense infections in mice, at dose 212 mg/kg, administered subcutaneously;Cures. The method in brief: as §1
The subject of experiment [19] is Mus musculus. The experiment can be described thus: Antitrypanosomal activity was evaluated against Trypanosoma rhodesiense infections in mice, at dose 26 mg/kg, administered subcutaneously;Cures. The method in brief:
as §1

The subject of experiment [20] is Mus musculus. The experiment can be described thus: Antitrypanosomal activity was evaluated against Trypanosoma rhodesiense infections in mice, at dose 106 mg/kg, administered subcutaneously;Cures. The essentials:
as §1

In experiment [21] the test system is Mus musculus. The experiment can be described thus: Antitrypanosomal activity was evaluated against Trypanosoma rhodesiense infections in mice, at dose 6.6 mg/kg, administered subcutaneously;Cures. The essentials: as §1
In experiment [22] the test system is Mus musculus. The experiment can be described thus: Antitrypanosomal activity was evaluated against Trypanosoma rhodesiense infections in mice, at dose 53 mg/kg, administered subcutaneously;Cures. The essentials: as §1

For the molecule `CC1(C)N=C(N)N=C(N)N1c1ccc(Sc2ccc(N3C(N)=NC(N)=NC3(C)C)cc2)cc1.Cl.Cl`, the Toxic is given as 1 in [1], 5 in experiment [2] and 5 in experiment [3]. Moreover, the results for the “Delta MST” value in experiment [4], in experiment [5] and in experiment [6] were 2.7 days, 0.6 days and 0.6 days, respectively.

In experiment [2], `CC1(C)N=C(N)N=C(N)N1c1ccc(N2C(N)=NC(N)=NC2(C)C)cc1.Cl.Cl` yielded a Toxic of 3. Also, the “Delta MST” value in experiment [7] was 0.1 days; in experiment [8], 0.2 days; in [4] it was 0 days; in [5], -0.1 days; in experiment [9] it was 1 days; in [6], 0.1 days.

`CC1(C)N=C(N)N=C(N)N1c1cc(Cl)c(N2C(N)=NC(N)=NC2(C)C)c(Cl)c1.Cl.Cl` registered a Toxic in the experiment on Mus musculus [10] of 4. The “Delta MST” value in experiment [11] and in experiment [12] was -0.2 days in each case.

On to `CC1(C)N=C(N)N=C(N)N1c1ccc(Cc2ccc(N3C(N)=NC(N)=NC3(C)C)cc2[N+](=O)[O-])c([N+](=O)[O-])c1.Cl.Cl`, for which the Toxic in experiment [2] and in experiment [3] was 5 in each case. For the same molecule, the “Delta MST” value in experiment [4] turned out to be 0.6 days.

On to `CC1(C)N=C(N)N=C(N)N1c1ccc(OCCCCCCCCCCOc2ccc(N3C(N)=NC(N)=NC3(C)C)cc2)cc1.Cl.Cl`, for which the “Delta MST” value in experiment [8] was 0.1 days; in [4] it was -0.1 days; in experiment [9] it was 0.1 days.

In turn, `CC1(C)N=C(N)NC(Nc2ccc(CCc3ccc(NC4=NC(C)(C)N=C(N)N4)cc3)cc2)=N1.Cl` had a Toxic in [13] of 3. Besides, the “Delta MST” value in experiment [8] was 0.8 days; in experiment [4] it was 0.2 days; in [9] it was 0 days.

As to `Cc1ccc(NC(=O)Nc2ccc(C)c(N3C(N)=NC(N)=NC3(C)C)c2)cc1N1C(N)=NC(N)=NC1(C)C.Cl.Cl`, the Toxic in experiment [1] was 2; in experiment [2], 5; in experiment [14], 2. Besides, the “Delta MST” value in [8] and in experiment [4] was 0 days each time.

As for `CC1(C)N=C(N)N=C(N)N1c1ccc(OCCOc2ccc(N3C(N)=NC(N)=NC3(C)C)cc2)cc1.Cl.Cl`, the Toxic in [1] is 4; in experiment [2], 5; in experiment [3], 5. The “Delta MST” value came out at 2.8 days in [7], 8.9 days in experiment [4], 1 days in [5] and 2.6 days in [6].

Consider `CC1(C)N=C(N)N=C(N)N1c1ccc(OCCCCCCCCCCCCOc2ccc(N3C(N)=NC(N)=NC3(C)C)cc2)cc1.Cl.Cl`, for which the “Delta MST” value was determined as 0.8 days in [8]; 0.8 days in experiment [11]; 0.2 days in experiment [4]; 0.8 days in [9]; 0.4 days in experiment [12].

In the case of `CC1(C)N=C(N)N=C(N)N1c1ccc(OCCCCCOc2ccc(N3C(N)=NC(N)=NC3(C)C)cc2)cc1.Cl.Cl`, the Toxic (in experiment [2]; in experiment [15]; in experiment [3]; in the experiment with Mus musculus [16]) was 5 each time. Besides, the “Delta MST” value came out at 0 days in experiment [7], 0.2 days in experiment [5] and 0.4 days in [6].

As to `Cc1cc(S(=O)(=O)c2ccc(N3C(N)=NC(N)=NC3(C)C)cc2)ccc1N1C(N)=NC(N)=NC1(C)C.Cl.Cl`, the results for the Toxic in experiment [1], in [2] and in experiment [3] were 4, 5 and 5, respectively. In addition, the “Delta MST” value in [4] came to 0.7 days; in experiment [5] it was 0.2 days; in experiment [6], 0.4 days.

On to `CC1(C)N=C(N)N=C(N)N1c1ccc2oc3ccc(N4C(N)=NC(N)=NC4(C)C)cc3c2c1.Cl.Cl`, for which the Toxic in [2] and in experiment [3] was 5 each time. Also, the “Delta MST” value in experiment [7] was 0.2 days; in experiment [4], -0.2 days; in experiment [6], -0.2 days.

In the case of `CC1(C)N=C(N)N=C(N)N1c1ccc2c(c1)S(=O)(=O)c1cc(N3C(N)=NC(N)=NC3(C)C)ccc1C2.Cl.Cl`, the Toxic in experiment [2] turned out to be 5; in experiment [14], 4. In addition, the “Delta MST” value in experiment [7] is 0 days; in experiment [8], -0.3 days; in experiment [4], 0 days; in experiment [5], 0 days; in [6], 0.2 days.

`CC1(C)N=C(N)N=C(N)N1c1cc(C(=O)O)cc(N2C(N)=NC(N)=NC2(C)C)c1.Cl.Cl`: the “Delta MST” value in [8] was 0.1 days; in experiment [4], -0.1 days; in [9], -0.1 days.

Turning to `Cl.Cl.NC1=NC(C2CCC3(CC2)N=C(N)N=C(N)N3c2ccc(Cl)cc2)N(c2ccc(Cl)cc2)C(N)=N1` (stereo not given), the Toxic in experiment [2] was determined as 5; in experiment [3] it was 4. The “Delta MST” value in experiment [4] was 1 days.

As for `CC1(C)N=C(N)N=C(N)N1c1cccc(N2C(N)=NC(N)=NC2(C)C)c1.Cl.Cl`, the Toxic in experiment [2] was determined as 5; in experiment [15], 1; in experiment [3], 5. In addition, the “Delta MST” value in experiment [7], in experiment [4], in experiment [5] and in experiment [6] was 0 days each time.

As for `Cl.Cl.NC1=NC2(CCCCC2)NC(Nc2ccc(CCc3ccc(NC4=NC5(CCCCC5)NC(N)=N4)cc3)cc2)=N1`, the “Delta MST” value in [8], in experiment [4] and in experiment [9] was 0.2 days each time.

As for `CC1(C)N=C(N)N=C(N)N1c1ccc(SSc2ccc(N3C(N)=NC(N)=NC3(C)C)cc2)cc1.Cl.Cl`, the “Delta MST” value in experiment [8] turned out to be 0.1 days; in experiment [4], 0.1 days; in [9] it was 0.5 days.

For the molecule `Cc1ccc(N2C(N)=NC(N)=NC2(C)C)cc1NC(=O)Nc1cc(N2C(N)=NC(N)=NC2(C)C)ccc1C.Cl.Cl`, the Toxic in experiment [13] came to 3. In addition, the “Delta MST” value in experiment [8], in [4] and in experiment [9] was -0.1 days throughout.

Regarding `CC1(C)N=C(N)NC(Nc2ccc(NC3=NC(C)(C)N=C(N)N3)cc2)=N1.Cl.Cl`, the Toxic in experiment [2] stood at 5; in experiment [3] it was 4. For the same molecule, the entries for the “Delta MST” value in experiment [8] and in experiment [4] were 1.9 days and 1.3 days, respectively.

As to `CC1(C)N=C(N)N=C(N)N1c1ccc(OCCCCOc2ccc(N3C(N)=NC(N)=NC3(C)C)cc2)cc1.Cl.Cl`, the Toxic is reported as 1 in [1], 5 in experiment [2] and 4 in experiment [14]. Further, the “Delta MST” value in [7] turned out to be 0 days; in experiment [8] it was 1 days; in experiment [4], 0.3 days; in experiment [5], 0.2 days; in experiment [6] it was 0 days.

Regarding `COc1cc(-c2ccc(N3C(N)=NC(N)=NC3(C)C)c(OC)c2)ccc1N1C(N)=NC(N)=NC1(C)C.Cl.Cl`, the Cures turned out to be 3 in the experiment on Mus musculus [17]; 2 in the experiment with Mus musculus [18]; 4 in the experiment with Mus musculus [19]; 2 in the experiment with Mus musculus [20]; 3 in the experiment with Mus musculus [21]; 3 in the experiment with Mus musculus [22]. In addition, the Toxic in [2] is on record as 5. For the same molecule, the “Delta MST” value in experiment [7] was determined as 2.2 days; in experiment [8], 11.2 days; in experiment [11], 3.2 days; in experiment [4], 8.9 days; in experiment [5] it was 7.2 days; in experiment [6], 13.5 days. Moreover, in experiment [12], the “Delta MST” value came out at 4.9 days.

`CC1(C)N=C(N)N=C(N)N1c1ccc(CC(Cc2ccc(N3C(N)=NC(N)=NC3(C)C)cc2)C(=O)O)cc1.Cl.Cl` displayed a Toxic in experiment [13] of 2. In addition, the results for the “Delta MST” value in [8], in experiment [4] and in experiment [9] were 0.2 days, 0 days and 0 days, respectively.

In turn, `CC1(C)N=C(N)N=C(N)N1c1cccc2c(N3C(N)=NC(N)=NC3(C)C)cccc12.Cl.Cl` registered a Toxic in experiment [13] of 3. Also, the Delta MST is -0.3 days in experiment [8], 1.1 days in experiment [4] and -0.3 days in experiment [9].
